# Source: PubChem BioAssay
# Shown is part of a subset that was picked to be rich in hits.
# Tcruzi prolif = T. cruzi proliferation inhibition | T. cruzi beta-gal in NIH3T3, GalScreen luminescence, 90 h | inhibition, % at 8.34 µM | actives 5.9% (n = 77,000) | AID 624255;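 active = mean inhibition above about 93%, with at least 55% of replicates each passing it, limit read from the data, passing the limit was not always enough; inconclusive = only one of those two conditions holds; inactive = neither condition holds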
# KDM4C inh = KDM4C (human) demethylase inhibition; GST-KDM4C 2-372, H3K9me3 peptide, LANCE TR-FRET; inhibition, % at 12.5 µM; actives 0.15% (n = 96,000); Q9H3R0;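 active = mean replicate inhibition above about 25%, with at least 55% of replicates also reaching it, limit read from the data, passing the limit was not always enough; inconclusive = only one of those two conditions met; inactive = neither condition met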
#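 Assay system: GST-GASC-1 enzyme fragment 2-372 | Amount: 10 nM enzyme | Medium: HEPES buffer, pH 7.5, plus ascorbate | Reagent: H3K9me3 peptide substrate, Fe(II), 2-oxoglutarate | Doses: Single-point compound screen | Incubation: 30 min demethylation and 1 h detection at room temperature | Measured by: LANCE TR-FRET, excitation 340 nm, emissions 618 and 671 nm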
# IDH1 mut inh = blocks human IDH1 R132H reductase activity | diaphorase/resazurin fluorescence, 60 min | inhibition, % at 10 µM | O75874 | actives 0.18% (n = 70,000); in the data active = inhibition above about 34%; inconclusive = no clear call, values can overlap the other calls; inactive = below about 11%;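 note: 0% = DMSO and 100% = no enzyme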
# Target sequence (O75874 whole entry R132H): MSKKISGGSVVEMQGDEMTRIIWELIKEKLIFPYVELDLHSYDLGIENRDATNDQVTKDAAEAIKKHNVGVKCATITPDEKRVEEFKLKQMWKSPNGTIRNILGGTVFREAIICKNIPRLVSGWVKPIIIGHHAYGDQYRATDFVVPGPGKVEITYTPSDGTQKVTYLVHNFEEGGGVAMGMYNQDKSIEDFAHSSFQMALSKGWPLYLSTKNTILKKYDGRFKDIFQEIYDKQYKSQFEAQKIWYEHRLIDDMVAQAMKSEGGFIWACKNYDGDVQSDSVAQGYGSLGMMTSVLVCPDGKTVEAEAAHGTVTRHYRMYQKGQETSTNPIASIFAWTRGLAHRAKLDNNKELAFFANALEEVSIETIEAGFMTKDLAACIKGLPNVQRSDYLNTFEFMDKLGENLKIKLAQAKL
# The depositor's hits bear a star; ? = inconclusive; . = no result given.
SMILES,Tcruzi prolif,KDM4C inh,IDH1 mut inh
Cc1ncc(CO)c(/C=N/NC(=O)CCCCCC(=O)O)c1O,.,.,-0.6
COc1ccc(NC(=O)N(C)C[C@@H]2Oc3cc(-c4cccc(C(=O)N(C)C)c4)ccc3S(=O)(=O)N([C@H](C)CO)C[C@H]2C)cc1,.,0.6,-0.5
CC(C)NC(=O)N(C)C[C@H]1OCCCC[C@H](C)Oc2ccc(NC(=O)Nc3ccc(C(F)(F)F)cc3)cc2C(=O)N([C@@H](C)CO)C[C@H]1C,49.1,-0.2,0.6
C[C@@H]1CN([C@@H](C)CO)C(=O)c2cccc(NC(=O)c3nc4ccccc4s3)c2O[C@H]1CN(C)Cc1ccc(C(=O)Nc2ccccc2N)cc1,104.2*,-0.1,.
CC(=O)N(C)C[C@@H]1Oc2cc(Br)ccc2S(=O)(=O)N([C@@H](C)CO)C[C@@H]1C,11.0,41.6*,19.4
C[C@@H]1CCCCO[C@H](CN(C)S(=O)(=O)c2ccccc2)[C@H](C)CN([C@@H](C)CO)C(=O)c2cc(NC(=O)CCCN(C)C)ccc2O1,-25.2,2.4,89.0*
C[C@@H]1CN([C@@H](C)CO)C(=O)c2cc(-c3ccc(C#N)cc3)cnc2O[C@@H]1CN(C)C(=O)Nc1ccccc1,54.9,32.7*,5.8
C[C@H]1CN([C@@H](C)CO)C(=O)c2cccc(NC(=O)c3ccc(-c4nccs4)cc3)c2O[C@@H]1CN(C)Cc1ccc(C(=O)Nc2ccccc2N)cc1,104.2*,0.5,.
O=C(Cc1ccccc1)N1CC(=O)N2[C@H](C1)[C@@H](c1ccc(Br)cc1)[C@@H]2CO,.,0.5,.
Cc1nc(SCC(=O)c2cc3ccccc3oc2=O)c(C(N)=O)c(C)c1C,.,.,0.7
C[C@H]1CN([C@@H](C)CO)C(=O)c2cc(C#CCc3ccccc3)cnc2O[C@@H]1CN(C)Cc1ccc(C(=O)O)cc1,.,4.2,35.3*
C[C@@H]1CN([C@@H](C)CO)C(=O)c2cc(NC(=O)Nc3ccc4c(c3)OCO4)ccc2O[C@@H](C)CCCCO[C@@H]1CN(C)Cc1ccc(C(F)(F)F)cc1,94.0,15.2,.
Nc1cc(=O)[nH]c(S/C=C/c2ccccc2)n1,.,.,0.1
O=C(NCCCn1ccnc1)c1ccccc1I,.,.,14.2
Cc1c(Cl)cccc1NC(=O)Cn1cc(C(=O)c2ccccc2)c2ccccc21,.,.,-0.4
COC(=O)CC1C(=O)NCCN1C(=S)Nc1cccc(OC)c1 (stereo unspecified),.,.,0.5
C[C@@H]1CN([C@H](C)CO)C(=O)c2cc(C#Cc3ccncc3)cnc2O[C@@H]1CN(C)C(=O)c1ccccc1F,.,3.9,36.2*
COc1ccc(C#Cc2cnc3c(c2)C(=O)N([C@@H](C)CO)C[C@H](C)[C@H](CN(C)C)O3)cc1,69.5,28.2*,-0.5
COCCNC(=O)C[C@H]1CC[C@@H]2[C@@H](COc3ccc(NC(C)=O)cc3C(=O)N2C)O1,69.0,0.5,.
Cc1ccc(S(=O)(=O)N(C)C[C@@H]2OCCCC[C@H](C)Oc3ccc(NS(=O)(=O)c4ccc(Cl)cc4)cc3C(=O)N([C@H](C)CO)C[C@@H]2C)cc1,108.0*,-1.6,0.2
CC(Sc1nc(-c2ccccc2)cc(-c2ccccc2)n1)C(=O)Nc1ccccc1 (stereo unspecified),.,.,0.2
O=C(NCCCn1ccnc1)c1cc(-c2ccc(Br)cc2)nc2ccccc12,.,.,41.7*
CC(=O)Nc1ccc(NC(=O)CSc2nnc(-c3ccncc3)n2-c2ccc(Cl)cc2)cc1,.,.,-0.5
COc1cc(C(O)CCOC2OC(CO)C(O)C(O)C2O)cc2cc(-c3ccc4c(c3)OCO4)oc12 (stereo unspecified),.,.,-0.6
Cc1ccc(N(C(C)C(=O)Nc2ccc(Cl)cc2)S(C)(=O)=O)cc1C (stereo unspecified),.,.,0.4
SMILES,Tcruzi prolif,KDM4C inh,IDH1 mut inh
C[C@@H]1CN([C@@H](C)CO)C(=O)c2cc(Br)cnc2O[C@@H]1CN(C)C(=O)C1CCOCC1,-12.6,38.8*,19.2
CC(=O)OCC(Cc1ccccc1)NC(=O)C(Cc1ccccc1)NC(=O)c1ccccc1 (stereo unspecified),.,.,0.1
C[C@@H]1CCCCO[C@@H](CN(C)Cc2ccc3c(c2)OCO3)[C@H](C)CN([C@H](C)CO)C(=O)c2cc(NS(=O)(=O)c3ccc(F)cc3)ccc2O1,83.0,-0.7,1.0
Cc1cc(N)n(-c2ccc(Oc3ccccc3)cc2S(=O)(=O)O)n1,.,.,-0.6
CCc1ccccc1NC(=O)CSc1c(C)n[nH]c1C,.,.,0.1
CO[C@H]1CN(C)C(=O)c2ccc(NS(=O)(=O)c3ccccc3C)cc2OC[C@H](C)N(C)C[C@@H]1C,.,-0.7,.
